The list is not random: actives were taken first. Their share in the collection is about 2.3%.
RAM inhibit: inhibitors of the yeast RAM network. S. cerevisiae dse1pr::URA3 reporter, 5-FOA growth OD615, 2 d; analog-sensitive cbk1-as2 kinase mutant strain. 1.8% of 190,000 active. inhibition, % at 50 µM;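 active = inhibition above a set limit, 3 SD over mean compound inhibition, cut at about 8.4% in these data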;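 note: 0% = DMSO-only wells with no growth and 100% = 10 µM 1-NA-PP1 full growth; inhibition rescues growth on 5-FOA so higher OD means more RAM inhibition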
ABCB1 block: inhibitors of human ABCB1 transporter, ABCG2 counter-screen; inhibition, % at 6.6 µM; CCRF-Adr cells, JC-1 efflux, flow cytometry; P08183; 0.067% of 190,000 active; in the data active = inhibition above about 40%;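 note: 0% = vehicle and 100% = reference inhibitor; higher value means more JC-1 retained so stronger ABCB1 efflux block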
Target sequence (P08183 whole entry, looked up): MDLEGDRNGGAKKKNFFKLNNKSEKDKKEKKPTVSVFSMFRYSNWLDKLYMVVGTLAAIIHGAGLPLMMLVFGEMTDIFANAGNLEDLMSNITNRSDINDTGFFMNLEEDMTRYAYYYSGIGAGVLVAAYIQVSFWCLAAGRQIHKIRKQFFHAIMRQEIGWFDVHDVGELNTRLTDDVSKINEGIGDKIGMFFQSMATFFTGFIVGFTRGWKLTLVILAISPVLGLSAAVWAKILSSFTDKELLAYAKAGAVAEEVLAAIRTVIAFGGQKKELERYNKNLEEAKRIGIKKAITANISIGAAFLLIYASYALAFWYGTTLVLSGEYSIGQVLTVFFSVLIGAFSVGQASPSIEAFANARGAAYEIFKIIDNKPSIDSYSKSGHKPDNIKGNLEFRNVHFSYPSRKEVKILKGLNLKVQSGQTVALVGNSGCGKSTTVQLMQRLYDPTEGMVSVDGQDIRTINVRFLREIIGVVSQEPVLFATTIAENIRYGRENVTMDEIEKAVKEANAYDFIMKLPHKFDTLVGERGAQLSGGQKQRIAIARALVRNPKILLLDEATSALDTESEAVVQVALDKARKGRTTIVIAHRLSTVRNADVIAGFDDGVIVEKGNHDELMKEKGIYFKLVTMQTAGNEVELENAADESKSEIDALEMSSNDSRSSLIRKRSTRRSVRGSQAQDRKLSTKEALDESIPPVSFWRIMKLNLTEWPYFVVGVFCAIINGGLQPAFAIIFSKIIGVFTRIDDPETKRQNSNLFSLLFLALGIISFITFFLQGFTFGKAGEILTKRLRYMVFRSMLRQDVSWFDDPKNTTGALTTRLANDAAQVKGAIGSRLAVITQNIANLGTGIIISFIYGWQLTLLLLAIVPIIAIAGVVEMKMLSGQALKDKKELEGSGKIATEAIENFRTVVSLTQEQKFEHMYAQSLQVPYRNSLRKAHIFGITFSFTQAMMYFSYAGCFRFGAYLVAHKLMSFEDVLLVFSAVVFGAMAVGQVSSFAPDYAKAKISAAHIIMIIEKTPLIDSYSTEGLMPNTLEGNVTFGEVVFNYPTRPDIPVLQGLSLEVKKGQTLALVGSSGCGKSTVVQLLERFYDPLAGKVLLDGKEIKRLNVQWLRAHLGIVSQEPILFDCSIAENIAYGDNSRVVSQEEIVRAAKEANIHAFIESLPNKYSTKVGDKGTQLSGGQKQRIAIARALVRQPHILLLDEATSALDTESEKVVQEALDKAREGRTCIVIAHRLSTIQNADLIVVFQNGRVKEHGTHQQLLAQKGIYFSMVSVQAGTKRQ
ABCG2 inh: inhibitors of human ABCG2 transporter, ABCB1 counter-screen; Q9UNQ0; IgMXP3 cells, JC-1 efflux, flow cytometry; inhibition, % at 6.6 µM; 0.1% of 190,000 active; AID 1325;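 active = inhibition above 80%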;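 note: 0% = DMSO and 100% = nicardipine control wells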
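Incubation: cells with compound and JC-1, 10 min at 25 °C, rotating, no wash / Test system: IgMXP3 (ABCG2) plus far-red-tagged CCRF-Adr (ABCB1) cells / Compound dosing: one concentration, 6.6 µM final / Also added: JC-1 fluorescent substrate / Evaluation: efflux inhibition in percent versus controls / Detection: flow cytometry, 530 nm JC-1 signal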
Arbovirus anti: antivirals against arbovirus infection; arbovirus infection cell-based antiviral screen; inhibition, % at 10 µM; 0.37% of 200,000 active; in the data active = inhibition above about 30%
* = called active by the depositor.

SMILES | RAM inhibit | ABCB1 block | ABCG2 inh | Arbovirus anti
Cc1c(Cc2ccccc2)sc(NC(=O)/C=C/c2cccc3ccccc23)c1C(N)=O | 9.8* | -1 | -12 | -9
CCN(CC)S(=O)(=O)c1cc(NC(=O)COC(=O)CCC(=O)c2cccs2)ccc1C | 7 | 1 | 1 | 0
O=C1CCCC2=C1C(c1cn(-c3ccccc3)nc1-c1cccs1)c1c([nH]c(=O)[nH]c1=O)N2 (stereo not drawn) | 2 | -1 | -1 | 0
N#Cc1c(N)nc(SCC(=O)NC2CCCCC2)c(C#N)c1-c1ccc(Cl)cc1 | 2 | 0 | 2 | -7
CSc1nsc2nc(=O)c(/C=C3\C(C)=Nc4ccc(C)cc43)c(N)n12 | 9.3* | 0 | -2 | 20
Cc1ccc(C)c2nc(Cl)c(C3NC(=O)c4ccccc4N3)cc12 (stereo not drawn) | 6 | 2 | 3 | -18
CCc1sc(N(C(=O)Cc2ccccc2)c2cccc(F)c2)nc1-c1ccc(C)cc1 | 8.9* | 0 | 1 | -10
CCc1nnc(NC(=O)CSc2nc(C3CCCCC3)nc3ccccc23)s1 | 10* | 3 | 7 | 13
Cc1nn(CCC#N)c2nc(C(F)(F)F)[nH]c(=O)c12 | 3 | -1 | -7 | -1
CCC(=O)NC(/C=C/c1ccccc1)c1cc([N+](=O)[O-])c2cccnc2c1O (stereo not drawn) | 11* | 0 | -1 | -21
CCOc1ccc(S(=O)(=O)N2CCN(c3ccccc3)CC2)c2cccnc12 | -1 | 2 | 5 | 18
COC(=O)C(Cc1ccc(OC(=O)c2ccc(C)cc2)cc1)N1Cc2ccccc2C1=O (stereo not drawn) | 6 | 0 | 0 | 5
CSc1nc(Cl)c(Cc2ccc(OC(C)C)cc2)c(N(C)C)n1 | 8.9* | 1 | 6 | 27
O=S(=O)(NCCSCc1c(Cl)cccc1Cl)c1ccc2c(c1)OCCO2 | 8.8* | 0 | 0 | -22
CC(=O)C1=C(O)C(=O)N(CCc2c[nH]c3ccccc23)C1c1ccc(C)cc1 (stereo not drawn) | 2 | 0 | 3 | 0
COc1ccc(S(=O)(=O)n2ccc(C(C)Oc3ccc(-c4ccccc4)c(F)c3)n2)cc1 (stereo not drawn) | 4 | 1 | 2 | 9
COc1ccc(OC)c2[nH]c(=O)c(CCNC(=O)c3cc4ccccc4o3)cc12 | 2 | 3 | 7 | 1
CCCOC(=O)c1ccc(Oc2c(-c3ccc(OC)cc3O)n[nH]c2C)cc1 | 10* | 0 | 0 | -37
O=C(Nc1cccc(C(F)(F)F)c1)N1CCC(c2nc(-c3ccc(F)cc3)no2)CC1 | 10* | 1 | 6 | -19
CCCOC(=O)c1ccc(Oc2c(-c3ccc(O)cc3O)n[nH]c2C)cc1 | 5 | 0 | 0 | -33
COc1ccc(-n2c(SCC#N)nnc2-c2ccc(NS(=O)(=O)c3ccc(C)cc3)cc2)cc1 | 8.5* | 0 | 3 | -26
CN(C[C@H](Cc1ccccc1)N(C[C@H](Cc1ccccc1)N(CCc1cc(C(F)(F)F)cc(C(F)(F)F)c1)N=O)N=O)N=O | 7 | 0 | 0 | 2
CC(/C=C/c1ccc(N(C)C)cc1)=N\N=C(/N)SC1CC(=O)N(c2ccc(C(=O)O)cc2)C1=O (stereo not drawn) | 9.8* | -3 | -20 | -10
CSc1nsc2nc(=O)c(/C=C3\C=Nc4ccccc43)c(N)n12 | 3 | -1 | -2 | 38*
O=C(Nc1cccc(F)c1)c1cc(S(=O)(=O)NCCC2=CCCCC2)ccc1F | 11* | 0 | 6 | 15
SMILES | RAM inhibit | ABCB1 block | ABCG2 inh | Arbovirus anti
CCOC(=O)c1c(NC(=O)CSc2nnc(-c3ccc(C)cc3)o2)sc(C(C)=O)c1C | 4 | 1 | 3 | -3
CC/C(=N\NC(=S)NC(C)C)c1ccc(OC)c(OC)c1 | 0 | 0 | 1 | 9
O=c1c2ccccc2c(C=Nc2cccc(S(=O)(=O)NCc3ccco3)c2)c(O)n1-c1ccc(Cl)cn1 | 8.6* | -1 | -6 | -12
Cc1ccc(Nc2nc(N)c([N+](=O)[O-])c(N3CCOCC3)n2)cc1C | 0 | 2 | 60 | 51*
Fc1ccc2nc3[nH]c4ccccc4c3nc2c1 | 8.9* | 0 | 2 | -10
CC1=Nc2ccccc2/C1=C/c1c(N)n2c(S(=O)(=O)C(C)C)nsc2nc1=O | 2 | 0 | -2 | 39*
Cc1cccc(COCC(Cc2ccccc2)N2CCN(C(=O)c3cccc(C)c3)CCC2=O)c1 (stereo not drawn) | 4 | 5 | 4 | -2
COCCNC(=S)N(CCc1c(C)[nH]c2ccc(Cl)cc12)Cc1cccs1 | 9.8* | 0 | 2 | -27
CCOC(=O)c1sc(-c2ccccc2)cc1NC(=O)CSc1nnnn1C | 8.4* | 1 | 8 | -2
O=C(O)CCN1C(=O)/C(=C/c2ccc(-c3nc4ccccc4s3)o2)SC1=S | 4 | 0 | -1 | 42*
COc1ccc(/C=N/N=C2/NC(=O)C(CC(=O)O)S2)cc1OS(=O)(=O)c1ccccc1 (stereo not drawn) | 4 | 0 | 1 | -1
CCOC(=O)C1=C(C)N(c2ccc(C)c(C)c2)C(=O)/C1=C\c1ccco1 | 11* | 4 | 19 | 4
O=C(Nc1sc2c(c1C(=O)O)CCCCC2)c1ccccc1F | 1 | 0 | 1 | 38*
Cc1nc2c(C(=O)NCCC(C)C)c[nH]n2c(=O)c1Cl | 3 | 0 | 1 | 36*
COc1ccccc1N1CCN(C(=S)Nc2cccc(C)c2)CC1 | 0 | 0 | 3 | -16
Cc1ccccc1NC(=O)/C(C#N)=C\c1cn(CC(=O)O)c2ccccc12 | 1 | -1 | 0 | -3
C=CCn1c(SCC(=O)OCC)nc2cc(C(=O)NCc3ccco3)ccc2c1=O | 3 | 1 | 6 | -1
CCN(CC)S(=O)(=O)c1cc(C(=O)OCC(=O)Nc2cccc(S(=O)(=O)N(C)C)c2)ccc1F | 9.2* | 0 | 4 | 5
CCOC(=O)c1nnc(-c2ccccc2)nc1Sc1c(Cl)cccc1Cl | 5 | 1 | 6 | -41
CCOC(=O)c1c(NC(=O)CSc2nnc(-c3ccccc3)o2)sc(C(C)=O)c1C | 2 | 1 | 2 | -7
CC(C)CC(=O)Nc1sc2c(c1C(=O)O)CCCCC2 | -1 | 0 | 6 | 16
O=C(/C=C/c1cccc([N+](=O)[O-])c1)NCCSc1ccccc1 | -1 | 0 | 2 | 6
O=C(C1=C(O)/C(=C/c2ccc(O)cc2)CCC1)C(F)(F)F | -2 | 0 | 2 | 0
CCCN1C(=O)C(O)(C2CC(=O)CC(C)(C)O2)c2ccccc21 (stereo not drawn) | -2 | 0 | -1 | -14
Cc1cc(NC(=O)Nc2cccs2)no1 | 1 | 0 | 1 | -6
SMILES | RAM inhibit | ABCB1 block | ABCG2 inh | Arbovirus anti
Cc1cccc(COCC(Cc2ccccc2)N2CCN(C(=O)c3ccc(Cl)c(Cl)c3)CCC2=O)c1 (stereo not drawn) | 10* | 4 | 8 | -34
CCN(CC)S(=O)(=O)c1ccc(C)c(NC(=S)Nc2cccc(S(=O)(=O)N3CCCCCC3)c2)c1 | 9.0* | 6 | -2 | 2
CC(=O)c1cccc(NC(=O)N2C3CCC2CC(NC(=O)C2CC2)C3)c1 (stereo not drawn) | 2 | 1 | 2 | -1
Cc1ccc(S(=O)(=O)NCCSc2nnnn2-c2cc(C)ccc2C)cc1 | 10* | 1 | 1 | -3
O=C(O)C1CCCCC1C(=O)Nc1nc(-c2ccc(Cl)s2)cs1 (stereo not drawn) | 7 | 0 | 2 | 38*
Cc1ccc(C)c(NC(=S)NCCc2ccc(F)cc2)c1 | -1 | 1 | 22 | 6
COc1cc2c(cc1OC)C1(Nc3c-2c(-c2ccccc2)nn3-c2ccccc2)C(=O)Nc2ccccc21 (stereo not drawn) | 6 | 2 | 5 | 16
N#CCSc1nc(N)c(C#N)c(C2CCCCC2)c1C#N | 2 | -3 | -2 | 34*
